In the library only some 2.3% were active in any assay of this set; here they are far more common.
TRPC6 act: mouse TRPC6 channel activators, primary screen, cell-based, HEK293, membrane potential dye | Short transient receptor potential channel 6 (Mus musculus), Q61143 | HEK293-TRPC6 membrane potential dye fluorescence; active compounds read high | B-score at 10 µM | 310,000 tested, 0.13% active | AID 2550, 2010;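 active = B-score of the integrated fluorescence ratio above library mean plus 3 SD, and starting fluorescence ratio within library mean plus 5 SD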;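 also: higher score means more depolarization so channel activation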
Target sequence (Q61143 whole entry, looked up): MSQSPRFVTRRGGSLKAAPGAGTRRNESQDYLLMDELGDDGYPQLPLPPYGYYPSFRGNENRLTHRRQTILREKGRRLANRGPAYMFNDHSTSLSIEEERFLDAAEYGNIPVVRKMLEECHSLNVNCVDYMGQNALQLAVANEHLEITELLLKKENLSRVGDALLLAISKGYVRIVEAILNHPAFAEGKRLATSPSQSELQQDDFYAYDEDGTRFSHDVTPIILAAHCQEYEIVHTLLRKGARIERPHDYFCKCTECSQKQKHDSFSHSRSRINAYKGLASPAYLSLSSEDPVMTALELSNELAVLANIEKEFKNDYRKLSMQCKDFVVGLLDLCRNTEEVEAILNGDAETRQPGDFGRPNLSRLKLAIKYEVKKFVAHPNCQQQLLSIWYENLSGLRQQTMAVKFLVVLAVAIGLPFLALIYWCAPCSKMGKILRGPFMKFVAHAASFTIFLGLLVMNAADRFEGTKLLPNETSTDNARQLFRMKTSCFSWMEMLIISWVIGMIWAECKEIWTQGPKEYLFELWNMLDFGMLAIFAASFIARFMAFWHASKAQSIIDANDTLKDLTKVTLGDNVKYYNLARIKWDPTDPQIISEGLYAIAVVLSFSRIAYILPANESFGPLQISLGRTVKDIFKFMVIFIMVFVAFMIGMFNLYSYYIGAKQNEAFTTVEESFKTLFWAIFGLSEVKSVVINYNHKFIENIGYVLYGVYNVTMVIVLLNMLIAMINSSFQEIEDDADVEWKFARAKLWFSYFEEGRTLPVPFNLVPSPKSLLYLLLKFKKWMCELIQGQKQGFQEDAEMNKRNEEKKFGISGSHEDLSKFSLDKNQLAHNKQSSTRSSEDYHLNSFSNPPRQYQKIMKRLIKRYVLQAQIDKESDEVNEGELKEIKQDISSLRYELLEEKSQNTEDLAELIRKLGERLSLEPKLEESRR
TRPC6 inhibitor: mouse TRPC6 channel inhibitors, primary screen, cell-based, HEK293, membrane potential dye | B-score at 10 µM | Short transient receptor potential channel 6 (Mus musculus), Q61143 | 310,000 tested, 1.1% active | ACh-evoked depolarization; active compounds read low | AID 2553, 2010;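 active = B-score under library mean minus 3 SD, initial fluorescence not abnormally high, positive integrated signal ratio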;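 also: B-score derived from integrated fluorescence ratio over the kinetic read; more negative B-score means stronger inhibition of depolarization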
TRPC4 act: activators of mouse TRPC4 channel, primary screen, Fluo4 calcium, HEK293 TRPC4beta/mu-opioid cells; 310,000 tested, 0.49% active; Short transient receptor potential channel 4 (Mus musculus), Q9QUQ5; Fluo4 calcium fluorescence; active compounds read high; B-score at 10 µM; AID 2237, 2010;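 active = B-score above 5 SD of library B-scores, and initial fluorescence ratio not above library mean plus 5 SD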;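 also: positive B-score marks a calcium rise read as TRPC4 activation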
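Material: TRPC4beta and mu-opioid receptor HEK293 stable cells | Incubation: 45 min room-temperature Fluo4 loading, 110 s read | Detection: Kinetic Fluo4 calcium fluorescence | Measure: Integrated baseline-normalised fluorescence ratio, converted to per-well B score | Benchmarks: Low control buffer alone, high control maximal DAMGO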
TRPC4 PAM: positive allosteric modulators of TRPC4, primary screen, cell-based, mouse TRPC4beta, HEK293 mu-opioid, Fluo-4 calcium | DAMGO EC20, Fluo-4 Ca2+ flux; active compounds read high | Short transient receptor potential channel 4 (Mus musculus), Q9QUQ5 | B-score at 10 µM | AID 2227, 2009 | 310,000 tested, 0.42% active;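 active = B-score of calcium response area above 5 SD of library B-scores, with initial fluorescence ratio within 5 SD of library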
TRPC4 block: inhibitors of mouse TRPC4 channel, primary screen, Fluo4 calcium, HEK293 TRPC4beta/mu-opioid cells; DAMGO-evoked Fluo4 calcium flux; active compounds read low; 300,000 tested, 0.39% active; Short transient receptor potential channel 4 (Mus musculus), Q9QUQ5; AID 2247, 2010; B-score at 10 µM;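 active = B-score over 3 SD under the library average, no early fluorescence shift, positive overall ratio signal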
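Test system – stable TRPC4beta/mu-opioid receptor HEK293 cells · Probe or stimulus – DAMGO, a submaximal dose followed by a maximal one · Dosing – one concentration per compound · Signal – Fluo4 calcium fluorescence by kinetic imaging, 5 s 1 Hz baseline · Evaluation – per-well B score of integrated baseline-normalized Fluo4 ratio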
Numbers stand for hits; . = inactive.

SMILES | TRPC6 act | TRPC6 inhibitor | TRPC4 act | TRPC4 PAM | TRPC4 block
O=C(NCC(=O)N1CCN(S(=O)(=O)c2ccccc2)CC1)c1ccc(Br)o1 | . | . | . | . | .
Cc1[nH]nc(N)c1N=Nc1ccc(Br)cc1 | . | -5.58 | . | . | .
CCOc1cc(/C=N/NC(=O)c2ccc(CN3CCOCC3)cc2)ccc1OC | . | . | . | . | .
CC1CCCN(CCCN2C(=O)C3C(C(=O)Nc4ccc(Cl)cc4)C4C=CC3(O4)C2C(=O)NC2CCCCC2)C1 (stereo unspecified) | . | . | . | . | -6
Cc1sc2nc(CN3CCCC3)nc(NCc3ccncc3)c2c1C | . | . | . | . | .
CCCN1CCC(NC(=O)Nc2ccccc2C(=O)OC)CC1 | . | . | 71 | . | .
COc1ccc(C(=O)OCCc2sc[n+](CC(=O)c3ccccc3)c2C)cc1 | . | -5.3 | . | . | .
CCOC(=O)C1(CC2CCCCO2)CCN(Cc2nc3ccccc3[nH]2)CC1 (stereo unspecified) | . | . | 115 | . | .
CCOC(=O)C1(CC2CCCCO2)CCN(Cc2nccn2-c2cccc(C)c2)CC1 (stereo unspecified) | . | . | . | . | .
Cc1ccc(C(=O)NC(=S)NNC(=O)c2ccccc2[N+](=O)[O-])cc1 | . | . | 53 | . | .
Cc1ccc(S(=O)(=O)Nc2cccc(C(=O)NCC(c3ccco3)N3CCCC3)c2)cc1F (stereo unspecified) | . | . | 53 | . | -6
Cc1ccc(C)c(N(C(=O)c2snc(C(N)=O)c2N)C(C(=O)NCC2CCCO2)c2cccs2)c1 (stereo unspecified) | . | . | . | . | .
CN1CCN(S(=O)(=O)c2ccc(Cl)c3ccccc23)CC1 | . | . | . | . | .
CCNC(=S)N(Cc1cc2cc(C)ccc2[nH]c1=O)C1CCCC1 | . | . | . | 12 | .
COc1ccccc1N(C(=O)c1snc(C(N)=O)c1N)C(C(=O)NCc1ccccc1)c1ccc(O)cc1 (stereo unspecified) | . | . | . | . | -8
COc1ccccc1Cn1c(C)nc2ccccc21 | . | . | . | . | .
CCCCN(CC)CCCNC(=O)c1ccc(CS(=O)(=O)c2c(Cl)cccc2Cl)o1 | . | . | 62 | . | .
Cc1ccc(S(=O)(=O)n2nc(-c3ccco3)nc2N)cc1 | . | . | . | . | .
COc1cc2c(cc1OC)C1(NCC2)C(=O)Nc2ccccc21 (stereo unspecified) | . | . | . | . | .
COc1ccc(CCNC(=O)C2CCN(C(=O)c3ccc(F)cc3)CC2)cc1 | . | . | . | . | .
CCOc1ccccc1NC=C1C(=O)OC2(CCCCC2)OC1=O | . | . | . | . | .
Fc1ccc(-n2cc(-c3ccccc3)c3c(N4CCOCC4)ncnc32)cc1 | . | . | . | 15 | .
Cc1cccc(OCCCCN2CCNCC2)c1 | . | . | . | . | .
CN(C)CCCn1c(NC(=O)C2CCCCC2)nc2ccccc21 | . | . | . | . | .
O=C(Nc1cccc(Cl)c1)NC1CCN(C2CCCCC2)C1 (stereo unspecified) | . | . | 46 | . | .
SMILES | TRPC6 act | TRPC6 inhibitor | TRPC4 act | TRPC4 PAM | TRPC4 block
NC1=NC2=C(CCCC2)C2(CCCCC2)S1 | . | . | . | . | -6
N#CCCn1cc(C(=O)Nc2ccc(C(=O)O)cc2)c(-c2cccc(Br)c2)n1 | . | . | 70 | . | .
CCN(CC)CCn1c(=N)n(CCO)c2ccccc21 | . | . | . | . | .
CCCCNc1c(-c2ccc(SC(C)CC)c(OC)c2)nc2ccc(C)cn12 (stereo unspecified) | . | . | . | . | -6
O=c1c(Cl)c(N2CCN(c3ccc(F)cc3)CC2)cnn1C12CC3CC(CC(C3)C1)C2 | . | . | . | 10 | .
N=c1c(C(=O)NCCc2ccccc2)cc2c(=O)n3ccccc3nc2n1Cc1ccco1 | . | . | . | . | .
O=C(c1sc2ccccc2c1Cl)N(Cc1ccco1)C1CCS(=O)(=O)C1 (stereo unspecified) | . | . | 59 | . | .
CN(C(=O)CCc1ccccc1F)C1CCCN(Cc2ccccc2F)C1 (stereo unspecified) | . | . | . | . | .
CNc1c(NS(=O)(=O)c2ccc3c(c2)CCCC3)c(=O)oc2ccccc12 | . | . | . | . | .
CCn1nccc1C(=O)Nc1cc(Cl)cc(Cl)c1 | . | . | . | . | -5
CC(Sc1nnc2ccccn12)C(=O)Nc1ccc2c(c1)OCO2 (stereo unspecified) | . | . | . | . | .
COc1cc2c(cc1OC)C(C)N(CCc1ccc(Cl)cc1)CC2 (stereo unspecified) | . | . | . | . | -6
S=c1[nH]nc(-c2ccncc2)n1/N=C/c1cn(-c2ccccc2)nc1-c1ccccc1 | . | . | . | 13 | .
Cc1cc(-c2cn3ccccc3n2)c(C)n1-c1ccccc1 | . | . | . | . | -7
O=C(c1cccc([N+](=O)[O-])c1)N1CC2C3C=CC(C3)C2C1 (stereo unspecified) | . | . | . | . | .
OCCC1CN(Cc2ccccc2-c2ccco2)CCN1Cc1ccccc1 (stereo unspecified) | . | . | 113 | . | .
CC(C)(C)c1ccc(-c2nc3cc(N)ccc3o2)cc1 | . | . | . | 18 | .
COCCn1c(-c2ccc(NC(C)=O)cc2)nc2c1c(=O)[nH]c(=O)n2CC(C)C | . | . | . | . | .
COc1ccc2c(C)cc(N3CCCCCC3)nc2c1 | . | . | . | . | -10
CCN(Cc1ccncc1)Cc1cn[nH]c1-c1ccc(OC)cc1F | . | . | . | . | .
O=c1cc2c(nn1Cc1ccc(F)cc1)-c1ccccc1CC2 | . | . | . | 11 | -7
CC1CCN(CCCNC(=O)c2ccc(CSCc3cccc(Cl)c3)o2)CC1 | . | . | . | . | .
CC(C)n1c(SCC(=O)N2c3ccccc3Sc3ccccc32)nc2c1c(=O)n(C)c(=O)n2C | . | . | . | 17 | .
CCOC(=O)N1CCN(C(=O)COC(=O)C2CCN(S(=O)(=O)c3c(Cl)cccc3Cl)CC2)CC1 | . | . | . | . | .
O=C(COc1ccc(Br)cc1)c1ccc2c(c1)CCCC2 | . | . | . | 12 | .
O=C(C1CCCN(Cc2ccccc2)C1)N1CCc2ccccc2C1 (stereo unspecified) | . | . | 160 | . | .
